From PMC11790068 (Journal of medicinal chemistry, 2015)
Entries after “also recorded” stand apart in the source; their conditions may differ. Blank lines part the entries; values can stand above or below the compound they belong to.

Columns and labels:
[1] = test system: CT-L activity of purified 20S human proteasomes (β5, β5i, β1i); experiment: Enzyme kinetics assay, CT-L activity of purified 20S proteasomes; assay type: biochemical; details: for Inhibition of the CT-L activity of purified proteasomes: purified 20S CP and IP, β5, β5i, β1i, result in words; for Activation of the CT-L activity of proteasomes: at 10 μM, purified proteasomes
How it was run: (§1)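 Purified human 20S constitutive and immunoproteasome (0.5 µg/mL) was preincubated with test compound for 30 min at room temperature in 20 mM Tris-HCl, 0.5 mM EDTA, 0.035% SDS. Reactions were started with a subunit-selective AMC substrate: β1 Ac-nLPnLD-AMC 100 µM; β2/β2i Boc-LRR-AMC 200 µM; β5 Ac-WLA-AMC 20 µM; β1i Ac-PAL-AMC 100 µM; β5i Ac-ANW-AMC 100 µM. AMC fluorescence (ex 360/em 460 nm) was followed for 90 min at room temperature.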

[2] = biological target: C-L activity responsible β1 subunit of purified 20S human proteasome (Homo sapiens, UniProt P28072); experiment: Enzyme kinetics assay, C-L activity of purified 20S proteasome; assay type: biochemical; details: result in words
How it was run: as §1

[3] = test system: BxPC-3 cell lines with acquired resistance to bortezomib or carfilzomib; experiment: Cytotoxicity in bortezomib- or carfilzomib-resistant BxPC-3 sublines; assay type: cell-based, human; details: BxPC-3 sublines adapted to 60 nM bortezomib or 200 nM carfilzomib
[4] = biological target: T1, proteasomal C-L activity of RPMI 8226 cell extracts (Homo sapiens, UniProt P28072); experiment: C-L activity of proteasomes in cell extracts; assay type: biochemical; details: result in words
T1 sequence (P28072 1-239): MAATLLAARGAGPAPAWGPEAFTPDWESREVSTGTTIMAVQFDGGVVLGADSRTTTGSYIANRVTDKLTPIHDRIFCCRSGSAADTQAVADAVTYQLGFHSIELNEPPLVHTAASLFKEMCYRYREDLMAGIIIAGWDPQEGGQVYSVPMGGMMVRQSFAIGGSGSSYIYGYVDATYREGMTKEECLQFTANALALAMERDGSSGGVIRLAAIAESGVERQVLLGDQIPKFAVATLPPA
How it was run: (§2)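 Cytosolic extracts of RPMI-8226 cells were prepared by the Kisselev and Goldberg method and used in place of purified 20S proteasome. Hydrolysis of fluorogenic substrates was measured as AMC release: Suc-LLVY-AMC for CT-L, Z-LLE-AMC for C-L and Boc-LRR-AMC for T-L activity. Fluorescence was read at excitation 360 and emission 460 nm.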

[5] = test system: cancer cell lines including LNCaP prostate cancer cells; experiment: Cytotoxicity of G4-1 in cancer cell lines; assay type: cell-based, human; details: variety of cancer cell lines including LNCaP; 72 h
How it was run: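 Log-phase adherent cells were seeded at 7,000–10,000 per well; suspension RPMI 8226 cells were pelleted and seeded at 10,000 per well. Viability was read after 72 h by CellTiter Glo luminescence or CellTiter 96 Aqueous One absorbance.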

LNCaP tumors = experiment: In vivo efficacy assay, LNCaP xenograft; set-up: species or system mouse; details: 5 mg/kg i.p. twice a week for 4 weeks
[6] = test system: proteasomal CT-L activity of RPMI 8226 cell extracts; experiment: CT-L activity of proteasomes in cell extracts; assay type: biochemical, human; details: result in words
How it was run: as §2

[7] = test system: proteasome in RPMI 8226 cell lysates (Suc-LLVY-AMC hydrolysis); experiment: Jump dilution reversibility assay; assay type: biochemical, human
How it was run: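 RPMI 8226 lysate (30 µg total protein) was incubated with test compound at 10 µM in 20S proteasome assay buffer for 30 min at room temperature. Baseline Suc-LLVY-AMC hydrolysis was recorded in a cuvette. The mixture was then rapidly diluted 25-fold in assay buffer (10 to 0.4 µM compound), and substrate hydrolysis was monitored for about 30 min.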

[8] = test system: proteasomal T-L activity of RPMI 8226 cell extracts; experiment: T-L activity of proteasomes in cell extracts; assay type: biochemical, human; details: result in words
How it was run: as §2

SMILES: Cc1ccc(OS(=O)(=O)c2cccc(C(F)(F)F)c2)c(-c2cc(-c3ccccc3)n(CCN[C@@H]3CCNC3)n2)c1 [G4]
Inhibition of the CT-L activity of purified proteasomes [1]: potently inhibit; also recorded: selectively inhibits; also recorded: preferentially inhibits | Inhibition of the C-L activity (β1) of purified proteasome [2]: selectively inhibits; also recorded: preferentially inhibits

SMILES: Cc1ccc(OS(=O)(=O)c2cccc(C(F)(F)F)c2)c(-c2cc(-c3ccccc3)n(CC(=O)N[C@@H]3CCNC3)n2)c1 [G4-1]
Impact of acquired resistance to bortezomib or carfilzomib on anticancer effect [3]: not negatively impacted | Inhibition of proteasomal C-L activity of cell extracts [4]: effectively inhibit | Anticancer activity against cancer cell lines [5]: good anticancer activity | Body weight of mice over the course of treatment (LNCaP tumors): maintained normal weight gain | Systemic toxicity in mice (LNCaP tumors): without apparent systemic toxicity | Tumor growth in vivo (LNCaP tumors; nude mice bearing LNCaP tumors): effectively suppressed tumor growth | Inhibition of proteasomal CT-L activity of cell extracts [6]: effectively inhibit | Inhibition of proteasomal activity after preincubation ([7]; 10 μM, 30 min preincubation with RPMI 8226 cell extracts): nearly complete inhibition | Inhibitor dissociation half-life ([7]; after 25-fold dilution from 10 to 0.4 μM): approximately 3.2 min | Mode of proteasome inhibition ([7]; jump dilution, upward curvature of progress curve): reversibility | Inhibition of the CT-L activity of purified proteasomes [1]: most potent inhibitor | Activity against the T-L activity of cell extracts [8]: no activity

SMILES: CC1=C(COC(=O)Cn2nc(-c3cc(C)ccc3OS(=O)(=O)c3cccc(C(F)(F)F)c3)cc2-c2ccccc2)Cc2ccccc21 [G4-16]
Activation of the CT-L activity of proteasomes [1]: up to 200%

The remaining lines, values ahead:

Inhibition of the CT-L activity of purified proteasomes [1]: potently inhibit
SMILES: Cc1ccc(OS(=O)(=O)c2cccc(C(F)(F)F)c2)c(-c2cc(C3CCCN(C(=O)N[C@@H]4CCNC4)C3)n(CCN[C@@H]3CCNC3)n2)c1 (stereo partly shown) [G4-42]

Activation of the CT-L activity of proteasomes [1]: up to 200%
SMILES: Cc1ccc(OS(=O)(=O)c2ccc(F)c([N+](=O)[O-])c2)c(-c2cc(-c3ccccc3)n(CCN[C@@H]3CCNC3)n2)c1 [G4–21]

Inhibition of the CT-L activity of purified proteasomes [1]: potently inhibit
SMILES: Cc1ccc(OS(=O)(=O)c2cccc(C(F)(F)F)c2)c(-c2cc(C3CCCNC3)n(CCN[C@@H]3CCNC3)n2)c1 (stereo partly shown) [G4-41]

Inhibition of the CT-L activity of purified proteasomes [1]: potently inhibit
SMILES: Cc1ccc(OS(=O)(=O)c2cccc(C(F)(F)F)c2)c(-c2cc(C3CCCCC3)n(CCN[C@@H]3CCNC3)n2)c1 [G4-40]
